Screening data as filed in PubChem.
ASAP1 inh – inhibitors of human ASAP1 ArfGAP activity | ASAP1-stimulated ARF1 GTP hydrolysis, GDP FP detection | inhibition, % at 16.5 µM | 360,000 tested, 0.19% active | AID 624377; in the data active = inhibition above about 25%;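 note: 0% = vehicle with enzyme and substrate and 100% = no enzyme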
Target sequence (Q9ULH1 325-724 limits assumed): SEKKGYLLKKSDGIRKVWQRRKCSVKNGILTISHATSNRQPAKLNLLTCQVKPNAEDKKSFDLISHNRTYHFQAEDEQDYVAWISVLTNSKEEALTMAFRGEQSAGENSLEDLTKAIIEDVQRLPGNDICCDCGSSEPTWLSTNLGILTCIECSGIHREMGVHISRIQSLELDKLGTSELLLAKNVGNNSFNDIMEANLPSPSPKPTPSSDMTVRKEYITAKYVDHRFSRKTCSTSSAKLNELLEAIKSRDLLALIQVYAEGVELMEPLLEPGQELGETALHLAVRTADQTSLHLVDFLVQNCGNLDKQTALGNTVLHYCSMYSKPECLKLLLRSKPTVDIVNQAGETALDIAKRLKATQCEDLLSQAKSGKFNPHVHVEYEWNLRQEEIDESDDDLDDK
IMP-1 inhibitor – blocks Pseudomonas aeruginosa IMP-1 metallo-beta-lactamase. purified IMP-1, nitrocefin hydrolysis, epi-absorbance fluorescence. 290,000 tested, 0.45% active. inhibition, % at 5.6 µM;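 active = inhibition above the mean plus 3 SD of all compounds in the same screening run, cut at about 4.5% in these data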;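 note: 0% = IMP-1 with DMSO and 100% = DMSO wells lacking enzyme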
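System: Purified IMP-1 | Read-out basis: Percent enzyme inhibition | Controls: IMP-1 with DMSO as 0%, enzyme-free DMSO as 100% | Replicates: One well per compound | Doses: 5.6 µM nominal single concentration | Detection: Epi-absorbance fluorescence, 480 nm excitation, 530 nm emission | Incubation: 25 °C, 15 min preincubation, 25 min reaction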
Calb FLC – C. albicans growth modulation with fluconazole; C. albicans CaCi-2 + fluconazole, Alamar Blue growth, 48 h; AID 1979; growth inhibition, % (concentration not given with the values); 300,000 tested, 0.57% active;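 active = growth inhibition above about 58% in most replicates, limit read from the data, passing the limit was not always enough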;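 note: all wells also contain fluconazole at 8 µg/ml as a sub-toxic cotreatment; 0% = median of DMSO wells and 100% = median of geldanamycin control wells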
ARFGAP1 inh – rat ARFGAP1 inhibition. Arfgap1-stimulated ARF1 GTP hydrolysis, GDP FP detection. inhibition, % at 16.5 µM. 360,000 tested, 0.26% active;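 active = inhibition above a per-plate limit, mean inhibition of low control wells plus 3 SD, cut at about 25% in these data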;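 note: 0% = DMSO wells with enzyme and 100% = wells lacking Arfgap1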
Target sequence (Q62848 1-136 limits assumed): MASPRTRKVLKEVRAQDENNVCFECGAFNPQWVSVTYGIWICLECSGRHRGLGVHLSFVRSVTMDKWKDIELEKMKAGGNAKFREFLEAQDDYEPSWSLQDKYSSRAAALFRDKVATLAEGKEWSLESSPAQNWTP
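System: truncated rat Arfgap1 GAP domain / Medium: HEPES-based buffer, pH 7.5 / Also added: N-terminally truncated human ARF1-GTP substrate / Incubation: enzyme reaction 120 min at 25 °C after 20 min preincubation / Measured by: FP of antibody-bound GDP Alexa 633 tracer, ex 620/em 688 nm / Replicates: singlicate, each compound tested once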
PHOSPHO1 inh – PHOSPHO1 (human) inhibition; Q8TCT1; recombinant PHOSPHO1, absorbance phosphatase assay; inhibition, % at 13.3 µM; 290,000 tested, 1.1% active; AID 1565; in the data active = inhibition above about 60%
VIM-2 inh – blocks Pseudomonas aeruginosa VIM-2 metallo-beta-lactamase. 290,000 tested, 0.89% active. purified VIM-2, nitrocefin hydrolysis, epi-absorbance fluorescence. inhibition, % at 5.6 µM. AID 1527;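 active = inhibition above the mean of all tested compounds plus 3 SD, cutoff set per screening run, cut at about 7.5% in these data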;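 note: red hydrolysis product quenches plate fluorescence so inhibitors raise well fluorescence; 0% = enzyme with DMSO and 100% = DMSO without enzyme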
* marks the source's active call; other numbers are inactive results. Most compounds without a hit are left out; they make up all but 2.6% or so of the library.

Screening Cc1ccc(-n2c(N)c(C(=O)N3CCOCC3)sc2=S)cc1 returned ASAP1 inh 6, IMP-1 inhibitor -1, Calb FLC -12, ARFGAP1 inh -3, PHOSPHO1 inh 76* and VIM-2 inh 0.
For COc1ccc(C(O)c2ncc(-c3ccc4ccccc4c3)[nH]2)cc1F (stereo unspecified) the results were ASAP1 inh 5 and ARFGAP1 inh 4.
Clc1ccc(C[n+]2cc(-c3ccccc3)n3c2CCCCC3)c(Cl)c1 was read as ASAP1 inh -6, IMP-1 inhibitor -3, Calb FLC inconclusive, ARFGAP1 inh 16, PHOSPHO1 inh 60* and VIM-2 inh -1.
`O=C(Cc1ccc(Cl)cc1)Nc1ccc(Br)cc1` gave ASAP1 inh 14, IMP-1 inhibitor -1, Calb FLC 42*, ARFGAP1 inh 14, PHOSPHO1 inh -13 and VIM-2 inh -2.
`CCOC(=O)c1c(N)sc2c1CCSC2` gave ASAP1 inh 10, IMP-1 inhibitor 14*, Calb FLC 1, ARFGAP1 inh 10, PHOSPHO1 inh 65* and VIM-2 inh 0.
CC(=O)N1N=C(c2ccc(Cl)cc2)CC1c1ccc([N+](=O)[O-])cc1 (stereo unspecified) was read as ASAP1 inh -1, IMP-1 inhibitor 2, Calb FLC -1, ARFGAP1 inh -2, PHOSPHO1 inh 14 and VIM-2 inh -1.
Nc1nc(=S)c2ncn([C@@H]3O[C@H](CO)[C@@H](O)[C@H]3O)c2[nH]1 was read as ASAP1 inh 1 and ARFGAP1 inh 9.
`CCOC(=O)CSc1nc2ccc(N3CCOCC3)cc2c(=O)n1Cc1ccccc1` gave ASAP1 inh -10, IMP-1 inhibitor -6, Calb FLC 30, ARFGAP1 inh 10, PHOSPHO1 inh 60* and VIM-2 inh -6.
For COc1ccc(-n2cc(-c3ccc(C)cc3)[n+]3c2SCC3)cc1 the results were ASAP1 inh 8, IMP-1 inhibitor 1, Calb FLC 107*, ARFGAP1 inh -9, PHOSPHO1 inh 2 and VIM-2 inh 2.
For CCOC(=O)C1=CCN(S(=O)(=O)c2ccccc2C)C1c1ccccc1 (stereo unspecified) the results were ASAP1 inh -3 and ARFGAP1 inh 2.
Screening Cc1oc(-c2cccs2)nc1CS(=O)CC(=O)NCCCOC(C)C (stereo unspecified) returned ASAP1 inh -3, IMP-1 inhibitor -1, Calb FLC -13, ARFGAP1 inh -6, PHOSPHO1 inh 10 and VIM-2 inh 0.
`CCCCC[C@@H](C)N1C[C@@H](COCc2ccccc2)Oc2cc(N3CCC[C@@H]3COC)ccc2S1(=O)=O` gave ASAP1 inh 1 and ARFGAP1 inh 7.
Fc1ccc2c(c1)C(c1ccncc1)=NNC(c1cccnc1)=N2 was read as ASAP1 inh 3, IMP-1 inhibitor -2, Calb FLC 81*, ARFGAP1 inh 4, PHOSPHO1 inh 35 and VIM-2 inh -1.
For CCC1=C/C(=C/N(C)c2ccccc2)C(=O)S1 the results were ASAP1 inh -8, IMP-1 inhibitor 6.1*, Calb FLC -3, ARFGAP1 inh 0, PHOSPHO1 inh 24 and VIM-2 inh 3.
Screening O=C(Nc1ccc(C(F)(F)F)cc1)c1csc(-c2ccncc2)n1 returned ASAP1 inh 2, IMP-1 inhibitor 0, Calb FLC -4, ARFGAP1 inh -5, PHOSPHO1 inh 64* and VIM-2 inh -1.
Screening CC(Oc1ccc2ccc(=O)oc2c1)C(=O)NCCCn1ccnc1 (stereo unspecified) returned ASAP1 inh -6, IMP-1 inhibitor -1, Calb FLC 4, ARFGAP1 inh 6, PHOSPHO1 inh 43 and VIM-2 inh 0.
`Cc1ccc(S(=O)(=O)CNC(=S)c2cccc(C)c2)cc1` gave ASAP1 inh -6, IMP-1 inhibitor -4, Calb FLC 15, ARFGAP1 inh -4, PHOSPHO1 inh 90* and VIM-2 inh -1.
Screening O=[N+]([O-])c1ccc(O)c2ncccc12 returned ASAP1 inh -4, IMP-1 inhibitor -2, Calb FLC 99*, ARFGAP1 inh 3, PHOSPHO1 inh 6 and VIM-2 inh -2.
Screening O=C(NN1C(=O)/C(=C/c2ccc(O)cc2)SC1=S)c1ccccc1O returned ASAP1 inh 3, IMP-1 inhibitor 4.8*, Calb FLC 34, ARFGAP1 inh -9, PHOSPHO1 inh 6 and VIM-2 inh 1.
O=C(CC(C(=O)O)c1cccc(Cl)c1)c1ccccc1 (stereo unspecified) was read as ASAP1 inh 4, IMP-1 inhibitor 0, Calb FLC -1, ARFGAP1 inh 8, PHOSPHO1 inh 39 and VIM-2 inh 11*.
CN(C)C(=O)N1CCN(C(=O)[C@H](CCc2ccccc2)NC(=O)[C@H]2O[C@@H](n3cnc4c(N)ncnc43)[C@H](O)[C@@H]2O)CC1 was read as ASAP1 inh -5 and ARFGAP1 inh 1.
For O=C(CCS(=O)(=O)c1ccc(Cl)cc1)Nc1nc(-c2cccnc2)cs1 the results were ASAP1 inh -5, IMP-1 inhibitor -4, Calb FLC -6, ARFGAP1 inh -2, PHOSPHO1 inh 30 and VIM-2 inh -3.
`c1ccc(CN2CCCC3CC2c2ccccc23)cc1` (stereo unspecified) gave ASAP1 inh -12 and ARFGAP1 inh 1.
`Cc1ccc2occ(/C=N/NC(=O)c3ccccc3Br)c(=O)c2c1` gave ASAP1 inh -4, IMP-1 inhibitor 5.2*, Calb FLC 14, ARFGAP1 inh -17, PHOSPHO1 inh 46 and VIM-2 inh -6.
`COc1ccc2nc(N3C(=O)CC(Cc4ccc(C)cc4)C3=O)sc2c1` (stereo unspecified) gave ASAP1 inh 6, IMP-1 inhibitor -4, Calb FLC 2, ARFGAP1 inh -4, PHOSPHO1 inh -13 and VIM-2 inh -1.
Screening COc1ccc(C2CC(=O)C(c3ccc(C#N)cc3)=CN2Cc2ccccc2)cc1 (stereo unspecified) returned ASAP1 inh -5 and ARFGAP1 inh -7.
For COc1cc(NC(=O)c2cc3sccc3n2C)cc(OC)c1 the results were ASAP1 inh -2, IMP-1 inhibitor 6.4*, Calb FLC -1, ARFGAP1 inh -1, PHOSPHO1 inh 6 and VIM-2 inh 1.
COc1cc(OC)c(NC2=CC(=O)C(=O)c3ccccc32)cc1Cl was read as ASAP1 inh 7, IMP-1 inhibitor -4, Calb FLC 5, ARFGAP1 inh 4, PHOSPHO1 inh 18 and VIM-2 inh -4.
For CCCc1nc2oc3c(NCCCN(C)C)ncnc3c2c2c1CCCC2 the results were ASAP1 inh 2, IMP-1 inhibitor -4, Calb FLC -2, ARFGAP1 inh -4, PHOSPHO1 inh 61* and VIM-2 inh 12*.
